From PubChem BioAssay
Pf Dd2 growth = P. falciparum Dd2 growth inhibitors, primary screen, SYBR Green fluorescence, single dose replicates; 72 h; hits give low values; activity change, % at 10 µM; actives 2.3% (n = 94,000); in the data active means activity change below about -80%; inconclusive means no clear call, values can overlap the other calls
IDH1 R132H inh = inhibitors of IDH1 R132H reductase, primary screen, biochemical, plate reader, single point; diaphorase/resazurin fluorescence, 60 min; inhibition, % at 10 µM; AID 624101, 2012; Isocitrate dehydrogenase [NADP] cytoplasmic (Homo sapiens), O75874; actives 0.18% (n = 70,000); in the data active means inhibition above about 34%; inconclusive means no clear call, values can overlap the other calls; inactive means below about 11%;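 further: 0% = DMSO and 100% = no enzyme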
T cruzi growth-1 = T. cruzi intracellular proliferation inhibitors, primary screen, cell-based, beta-gal Tulahuen parasites, NIH3T3 host, luminescence. T. cruzi beta-gal in NIH3T3, GalScreen luminescence, 90 h. inhibition, % at 8.34 µM. actives 5.9% (n = 77,000);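 active means mean inhibition above about 93%, with at least 55% of replicates each passing it, limit read from the data, passing the limit was not always enough; inconclusive means only one of those two conditions holds; inactive means neither condition holds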
GASC1 inh = inhibitors of GASC-1 (KDM4C) histone demethylase, primary screen, biochemical, single concentration HTS | GST-KDM4C 2-372, H3K9me3 peptide, LANCE TR-FRET | Lysine-specific demethylase 4C (Homo sapiens), Q9H3R0 | actives 0.15% (n = 96,000) | inhibition, % at 12.5 µM;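 active means mean replicate inhibition above about 25%, with at least 55% of replicates also reaching it, limit read from the data, passing the limit was not always enough; inconclusive means only one of those two conditions met; inactive means neither condition met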
Target sequence (Q9H3R0 2-372 limits assumed): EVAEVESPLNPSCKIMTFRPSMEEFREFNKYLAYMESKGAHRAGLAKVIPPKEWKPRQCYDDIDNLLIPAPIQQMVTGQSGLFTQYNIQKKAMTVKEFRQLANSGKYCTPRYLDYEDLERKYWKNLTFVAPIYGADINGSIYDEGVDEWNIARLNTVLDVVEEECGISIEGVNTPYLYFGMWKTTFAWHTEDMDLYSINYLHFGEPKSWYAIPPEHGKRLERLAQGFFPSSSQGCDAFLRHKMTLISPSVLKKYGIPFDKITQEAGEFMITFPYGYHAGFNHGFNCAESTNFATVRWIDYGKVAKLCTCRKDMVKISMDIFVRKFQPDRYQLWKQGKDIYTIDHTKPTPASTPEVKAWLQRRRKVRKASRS
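reagent = H3K9me3 peptide substrate, Fe(II), 2-oxoglutarate | system = GST-tagged GASC-1 (JMJD2C) catalytic fragment, aa 2-372 | amount = enzyme final amount 10 nM | read-out = Fall in 671/618 emission ratio as inhibition | medium = HEPES buffer, pH 7.5, plus ascorbate | schedule = 30 min reaction, 60 min detection, RT | measured by = LANCE TR-FRET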
T cruzi growth-2 = T. cruzi intracellular proliferation inhibitors, confirmation, cell-based, NIH3T3 host, beta-gal parasite, luminescence, cherry-pick | T. cruzi beta-gal in NIH3T3, GalScreen luminescence, 90 h | shares compounds with T cruzi growth-1 | actives 72% (n = 5,600) | inhibition, % at 8.35 µM | AID 651739, 2012;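 active means mean replicate inhibition above about 95% and at least 55% of replicates individually reaching it, limit read from the data; inconclusive means only one of the two criteria is met; inactive means neither criterion is met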
T cruzi growth-3 = inhibitors of intracellular T. cruzi replication, confirmation, NIH3T3 host cells, beta-gal parasites, cherry-pick, set 2; shares compounds with T cruzi growth-1; T. cruzi beta-gal in NIH3T3, GalScreen luminescence, 90 h; inhibition, % at 2.09 µM; actives 21% (n = 5,600);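 active means mean inhibition above about 95%, with at least 55% of replicates also reaching it, limit read from the data; inconclusive means meets just one of the two conditions; inactive means meets neither condition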;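 further: plate controls were neutral control median for no effect and positive control median for full effect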
3T3 cytotox = cytotoxicity in mouse NIH/3T3 fibroblasts, confirmation, cytotoxicity control for T. cruzi proliferation inhibitor project, cell-based, cherry-pick, single point. shares compounds with T cruzi growth-1. NIH/3T3 viability, CellTiter-Glo ATP luminescence, 90 h. cytotoxicity (signal decrease), % at 8.35 µM. actives 14% (n = 5,600);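 active means mean signal decrease across replicates above about 35% based on untreated-well scatter, with enough replicates individually passing, limit read from the data; inconclusive means no rule stated though some were filed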;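 further: 0% = median of neutral control wells and 100% = median of positive control wells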
3T3 cytotox 2 = NIH/3T3 fibroblast cytotoxicity, confirmation, cytotoxicity control, cell-based, cherry-pick, single point, set 2 | actives 56% (n = 5,600) | inhibition, % at 24.9 µM | NIH/3T3 viability, CellTiter-Glo ATP luminescence, 90 h | AID 651744, 2012 | shares compounds with T cruzi growth-1;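 active means mean loss of cell viability signal at or above a set limit, and enough replicates individually reaching it; inconclusive means meets only the mean limit or only the replicate share; inactive means meets neither condition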;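 further: 0% = median of neutral control wells and 100% = median of positive control wells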
The depositor's hits bear a star; ? = inconclusive; . = not tested or not shown. This is a sample that favours compounds with a hit; in the whole collection about 5.8% have one here.

SMILES	Pf Dd2 growth	IDH1 R132H inh	T cruzi growth-1	GASC1 inh	T cruzi growth-2	T cruzi growth-3	3T3 cytotox	3T3 cytotox 2
COCC(=O)N1CC[C@@H]2[C@@H](CO)N(C)c3ccc(-c4cccc(F)c4)cc3[C@@H]21	18	.	?	2	106*	56	4	6
C[C@@H]1CN([C@H](C)CO)C(=O)c2cccc(NC(=O)c3nc4ccccc4s3)c2O[C@H]1CN(C)Cc1ccc(C(=O)Nc2ccccc2N)cc1	-92*	.	104*	3	108*	77	-12	33*
COc1ccc(S(=O)(=O)Nc2ccc3c(c2)C(=O)N([C@@H](C)CO)C[C@@H](C)[C@@H](CN(C)S(=O)(=O)c2ccc(OC)cc2)OCCCC[C@@H](C)O3)cc1	-64	2	100*	0	107*	102*	-5	7
C[C@H](CO)N1C[C@H](C)[C@H](CN(C)C(=O)C2CC2)Oc2ncc(-c3cccc(C#N)c3)cc2C1=O	-17	.	72	-5	.	.	.	.
C[C@H](CO)N1C[C@H](C)[C@@H](CN(C)Cc2ccc(C(=O)Nc3ccccc3N)cc2)Oc2c(NC(=O)c3ccncc3)cccc2C1=O	-46	.	?	-1	102*	88	18	25*
COCC#Cc1ccc([C@H]2[C@@H](CO)N3CCCCN(S(=O)(=O)c4ccccc4C)C[C@@H]23)cc1	-41	.	86	-2	.	.	.	.
C[C@@H]1CN([C@H](C)CO)C(=O)CCCn2nncc2CO[C@H]1CN(C)CC1CCCCC1	-6	0	12	1	.	.	.	.
Cc1ccc(S(=O)(=O)N(C)C[C@@H]2OCCCC[C@@H](C)Oc3ccc(NC(=O)NC4CCCCC4)cc3C(=O)N([C@@H](C)CO)C[C@H]2C)cc1	-71	3	40	0	.	.	.	.
O=C(c1cccnc1)N1CCCCN2[C@H](CO)[C@@H](c3ccc(C#Cc4ccccn4)cc3)[C@H]2C1	34	.	38	0	.	.	.	.
C[C@@H]1CN([C@H](C)CO)C(=O)c2cccc(NC(=O)CCCCCC(=O)Nc3ccccc3N)c2O[C@H]1CN(C)S(=O)(=O)c1cccs1	-48	0	.	0	.	.	.	.
COc1ccc(S(=O)(=O)N(C)C[C@@H]2Oc3c(NC(=O)Nc4ccccc4)cccc3C(=O)N([C@@H](C)CO)C[C@H]2C)cc1	.	.	.	-2	.	.	.	.
Cc1ccccc1S(=O)(=O)N1CCCCN2[C@H](C1)[C@@H](c1ccc(C#CCN(C)C)cc1)[C@@H]2CO	2	.	38	0	.	.	.	.
C[C@H](C(=O)N(C)C[C@@H]1OCc2ccccc2-c2c(n(C)c3ccccc23)C(=O)N([C@H](C)CO)C[C@H]1C)c1ccccc1	-75	.	.	-2	.	.	.	.
COc1ccc(S(=O)(=O)N(C)C[C@H]2Oc3c(NC(=O)CCCCCC(=O)Nc4ccccc4N)cccc3C(=O)N([C@H](C)CO)C[C@@H]2C)cc1	-49	0	.	1	.	.	.	.
C[C@H](CO)N1C[C@H](C)[C@@H](CN(C)C(=O)CN(C)C)Oc2cc(C3=CCCCC3)ccc2S1(=O)=O	-56	1	52	1	.	.	.	.
Cc1cccc(-c2ccc([C@@H]3[C@H]4CN(CCC(F)(F)F)CCCCN4[C@H]3CO)cc2)c1	-12	.	99*	-2	103*	85	41*	105*
O=C(NCC[C@H]1CC[C@@H](NS(=O)(=O)c2ccc(Oc3ccccc3)cc2)[C@H](CO)O1)C1CC1	-3	0	52	5	.	.	.	.
